According to ChEMBL document CHEMBL1147925, “First pharmacophore-based identification of androgen receptor down-regulating agents: discovery of potent anti-prostate cancer agents” (Bioorg Med Chem, 2007):

Columns and labels:
[1] = tested on: LNCaP; experiment: Growth inhibition of human LNCaP cells after 5 days by MTT colorimetric assay; details: 120 h
[2] = tested on: LNCaP; experiment: Decrease in androgen receptor protein expression in LNCaP cells by Western blotting; type: functional, cell-based; details: Homo sapiens
Outline: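 Whole-cell lysates were made in 0.1M Tris/0.5% Triton X-100 with protease inhibitor, and protein was measured by Bradford. Samples were run on 10% SDS-PAGE and immunoblotted with anti-AR monoclonal AR441 (1:500), HRP secondary and ECL. Signal was normalized to β-actin, and EC50 was taken from dose-response curves.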

**Q.** What does the source list for `O=C(CNCCCc1ccccc1)c1ccc(O)c(O)c1`?
**A.** IC50 [1]: 26.9 µM; EC50 [2]: 43.5 µM

**Q.** Which results are given for `CCOC(=O)c1ccccc1OC(=O)Oc1ccccc1C(=O)OCC`?
**A.** IC50 [1]: 4.5 µM; EC50 [2]: 65.5 µM

**Q.** For `COc1cc(/C=C/C(=O)CC(=O)/C=C/c2ccc(O)c(OC)c2)ccc1O` [CURCUMIN], which EC50 [2] is on record?
**A.** 35 µM

**Q.** What does the source list for `Cc1ccc(S(=O)(=O)Nc2ccc(C)cc2[N+](=O)[O-])cc1`?
**A.** IC50 [1]: 39.8 µM; EC50 [2]: 76 µM

**Q.** Which EC50 [2] does the source give for `O=C(O)c1ccccc1Nc1cccc(C(F)(F)F)c1` [FLUFENAMIC ACID] here?
**A.** 200 µM

**Q.** Which IC50 [1] does the source give for `O=c1cc(CO)oc(C(Nc2ccccc2)c2ccccc2)c1O` (centres undefined) here?
**A.** 20.9 µM

**Q.** What about the EC50 [2] of the same molecule?
**A.** 212 µM

**Q.** With `CCN(CCO)C(C(=O)c1ccc(Cl)cc1)c1ccc(Cl)cc1` (centres undefined) as the molecule, how does the IC50 [1] read?
**A.** 8.31 µM

**Q.** And the EC50 [2]?
**A.** 39.5 µM

**Q.** `CSc1ccc(OS(=O)(=O)c2cccc3nsnc23)cc1` was tested. Which IC50 [1] did it give?
**A.** > 50 µM

**Q.** What about the EC50 [2] of the same molecule?
**A.** 17.5 µM
